Screening data as filed in PubChem BioAssay.
A selection: hits, their analogues and other compounds. The true share with any hit is near 2.3%.
TDP2 absorb: TDP2 (human) inhibition, absorbance primary screen | O95551 | recombinant TDP2, T5PNP hydrolysis, p-nitrophenol absorbance 415 nm | inhibition, % at 12.8 µM | 0.34% of 370,000 active | AID 720702;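 active = inhibition above the mean of all tested compounds plus 3 SD, set per campaign, cut at about 25% in these data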;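 also: 0% = DMSO with enzyme and 100% = buffer with substrate but no TDP2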
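Material: recombinant human TDP2; quantity: TDP2 enzyme at 120 nM final; medium: Tris-HCl pH 7.5 with MgCl2; compound: single concentration, 12.8 µM nominal, with 1% DMSO; incubation: 2 h enzyme incubation at 37 °C; signal: epi absorbance; measure: percent inhibition; benchmarks: high control without enzyme, low control DMSO plus TDP2; repeats: singlicate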
Apaf-1 inh: blocks human Apaf-1 apoptosome activity; 0.71% of 330,000 active; reconstituted apoptosome caspase-3 activity, DEVD-Rh110 fluorescence; O14727; inhibition, % at 20 µM; active = inhibition of at least 40% at 20 µM;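 also: plate controls were DMSO wells for no effect and DEVD-CHO caspase inhibitor wells for full effect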
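Material: reconstituted apoptosome with Apaf-1, cytochrome c, caspase-9, procaspase-3, dATP / Buffer or medium: pH 7.5 Hepes buffer with CHAPS, BSA, DTT / Also added: cytochrome c with DEVD-Rh110 / Schedule: compound with Apaf-1, dATP, procaspase-3 30 min, then 50 min reaction, room temperature / Technique: rhodamine 110 fluorescence at Ex 480/Em 540 nm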
PAFAH2 inh: PAFAH2 (human) inhibition. Q99487. recombinant PAFAH2, FP-rhodamine activity probe, fluorescence polarization. inhibition, % at 3.39 µM. 0.99% of 340,000 active. AID 492956;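 active = inhibition above the mean over all tested compounds plus 3 SD, cut at about 30% in these data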;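 also: inhibitors block probe labeling of enzyme so polarization drops; 0% = enzyme with DMSO and 100% = wells lacking PAFAH2 protein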
PAFAH1B3 FP inh: inhibitors of human PAFAH1B3. recombinant PAFAH1B3, FP-rhodamine probe, fluorescence polarization. 0.28% of 340,000 active. Q15102. AID 492972. inhibition, % at 3.39 µM;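 active = inhibition above the screen-wide average of all tested compounds plus 3 SD, cut at about 25% in these data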;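 also: 0% = enzyme with DMSO only and 100% = wells lacking PAFAH1B3 protein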
PAFAH1B2 inh: PAFAH1B2 (human) inhibition | P68402 | recombinant PAFAH1B2, FP-rhodamine activity probe, fluorescence polarization | inhibition, % at 3.39 µM | 1.2% of 340,000 active | AID 492953;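 active = inhibition above the mean of all tested compounds plus 3 SD, cut at about 24% in these data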;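 also: 0% = enzyme with DMSO and 100% = wells lacking PAFAH1B2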
Apaf-1 inh conf: Apaf-1 inhibition, single-dose confirmed | inhibition, % at 20 µM | 25% of 1,800 active | shares compounds with Apaf-1 inh | reconstituted apoptosome, caspase-3 DEVD-Rh110 fluorescence;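 active = mean inhibition of at least 40% at 20 µM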;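 also: plate controls were DMSO wells for no effect and DEVD-CHO caspase inhibitor control wells for full effect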
Rh110 interf inh: interferes with Rh110 fluorescence, flagging false Apaf-1 inhibitors | activation (fluorescence interference), % at 20 µM | Rh110 fluorescence interference, quenched caspase reaction | AID 504615 | 1,800 tested, under 10 active | shares compounds with Apaf-1 inh;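 active = signal rise of 40% or more at 20 µM, treated as a fluorescence artifact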
Apaf1 inh interf: Apaf-1 inhibitor counter-screen fluorescence artifact. shares compounds with Apaf-1 inh. IC50, µM. fluorescence interference counterscreen, Apaf-1 assay format. 460 tested, under 10 active; call rule not given here
* marks the source's active call; other numbers are inactive results; · = no result given; ! = not active in a repeat.

SMILES | TDP2 absorb | Apaf-1 inh | PAFAH2 inh | PAFAH1B3 FP inh | PAFAH1B2 inh | Apaf-1 inh conf | Rh110 interf inh | others
Cc1ccc2nc(-c3ccc4c(c3)OCCO4)cn2c1 | 9 | -11 | 7 | 6 | 6 | · | ·
CC(NCc1ccco1)C(=O)N1CCOCC1 (stereo not drawn) | 9 | · | · | · | · | · | ·
CCNC(=S)NNC(=O)Cn1c(=O)c2c(ncn2CCOC)n(Cc2ccccc2)c1=O | -10 | -2 | 1 | 0 | -4 | · | ·
S=C(NCc1cccc(Cl)c1)OC1CCC12CCC(c1ccccc1)CC2 (stereo not drawn) | 13 | · | · | · | · | · | ·
O=C(Cc1cc(=O)[nH][nH]1)N/N=C/C(Cl)=C/c1ccccc1 | -11 | 49*! | -3 | 0 | 8 | 20 | 3
COC(=O)[C@]12C[C@H](CC(=O)N3CCC(c4ccccc4)CC3)C(=O)N(Cc3ccc(Cl)cc3Cl)C1=C[C@H](COCc1ccccc1)O[C@@H]2C | -6 | · | · | · | · | · | ·
O=c1c(C(c2ccc(O)cc2)c2c(O)nc3n(c2=O)CCS3)c(O)nc2n1CCS2 | 9 | 5 | 12 | 4 | -1 | · | ·
C[C@H]1[C@@H](NC(=O)Cc2ccsc2)CC[C@@]23CCCN2C(=O)CCC[C@@H]13 | 16 | · | · | · | · | · | ·
CCOc1cc(C2C(C(C)=O)=C(O)C(=O)N2CCc2c[nH]c3ccccc23)ccc1O (stereo not drawn) | 1 | 49* | 4 | 3 | 6 | 12 | 9
NS(=O)(=O)c1ccc(NC(=O)CN2CCN(S(=O)(=O)c3ccc(F)cc3)CC2)cc1 | 0 | -22 | -2 | 4 | 3 | · | ·
C=CCN1[C@H](CC(C)C)COc2cc(N3CCSCC3)ccc2S1(=O)=O | -4 | · | · | · | · | · | ·
CCC[C@H]1[C@@H](NC(=O)C2CCOC2)CC[C@@]23CCCN2C(=O)CCC[C@@H]13 (stereo partly drawn) | 1 | · | · | · | · | · | ·
FC(F)(F)c1ccc(C2[C@H]3CN(Cc4ccc(-c5ccccc5)cc4)[C@H](c4ccccc4)C34CC2(c2ccccc2)C4)cc1 (stereo partly drawn) | -1 | 30 | · | · | · | · | ·
Cc1ccc(S(=O)(=O)NC(=O)Nc2ccc(N(C)C)cc2)cc1 | 11 | 57* | 0 | 7 | 6 | 23 | 2
O=C(CSc1nc(=O)n2ccccc2n1)NCc1ccccc1Cl | -13 | 48* | -2 | 0 | 3 | -6 | -1
COC(=O)C1=C(C)N(Cc2ccc(C(F)(F)F)cc2)C(=NCc2ccccc2)NC1c1cccc(Cl)c1 (stereo not drawn) | -1 | · | · | · | · | · | ·
CC(=O)c1cccc(NC(=O)CSc2ccc(-c3ccco3)nn2)c1 | 18 | 45* | 3 | -2 | 8 | 7 | 6
COc1ccc(C[C@H]2CN3C(=NC[C@@H]3C(C)C)N2C[C@H](C)NC(=O)c2ccc(C)c(Br)c2)cc1 | -5 | 48* | 4 | 13 | 1 | 18 | 11
COC(=O)CSc1nnc(-c2n[nH]c3c2CCC3)n1N | 8 | · | · | · | · | · | ·
COCCCNC(=O)C[C@H]1C[C@@]2(C(=O)OC)C(=C[C@H](C3CCCC3)O[C@@H]2C)N(Cc2ccccc2)C1=O | -9 | · | · | · | · | · | ·
CCCC[C@@H]1CCCO[C@@](C(=O)NCc2ccccn2)(C(F)(F)F)C1 | -18 | -6 | -1 | -4 | 0 | · | ·
CCCN(CC(=O)Nc1ccccc1C)C(=O)C1CCCN(C(=O)c2ccc(Cl)cc2)C1 (stereo not drawn) | -5 | 48* | -3 | 4 | 4 | 32 | -4
O=C(CSc1nnc(-c2ccc(F)cc2)n1CC1CCCO1)NCc1ccco1 (stereo not drawn) | 0 | 54* | -6 | 5 | -4 | 36 | 6
Cc1ccsc1C(=O)OCC(=O)NCCNC(=O)COC(=O)c1sccc1C | -16 | 5 | 2 | -2 | 3 | · | ·
CC(C)CCC(C)N=Cc1c(O)n(Cc2ccccc2)c(=O)c2ccccc12 (stereo not drawn) | -1 | 60* | 3 | -2 | -1 | 56* | 3 | Apaf1 inh interf=>100
SMILES | TDP2 absorb | Apaf-1 inh | PAFAH2 inh | PAFAH1B3 FP inh | PAFAH1B2 inh | Apaf-1 inh conf | Rh110 interf inh | others
COc1ccc2c(c1)CC/C(=C\Nc1ccc3c(c1)OCO3)C2=O | 4 | 78* | 8 | 5 | 4 | 47* | 4 | Apaf1 inh interf=>100
COc1ccc(C2/C(=C(/O)c3ccc4c(c3)CC(C)O4)C(=O)C(=O)N2CCCn2ccnc2)cc1 (stereo not drawn) | 1 | 42* | 5 | 8 | -1 | 7 | 4
COC(=O)C1CN(C2CCCC2)CCS(=O)(=O)N1Cc1cn(Cc2ccccc2)nn1 (stereo not drawn) | 2 | · | · | · | · | · | ·
Cc1cccc(C(=O)OCC(=O)Nc2ccc(N3CCCCC3)cc2)c1O | -4 | -10 | 8 | 1 | 5 | · | ·
CN1CCN(c2ccc(-c3cccc(NC(=O)COc4ccccc4)c3)nn2)CC1 | -9 | 47* | -6 | 4 | -1 | 14 | 5
Cc1[nH]n(-c2ccccc2)c(=O)c1/C=N/Nc1nncc(-c2ccccc2)n1 | -17 | 81* | 4 | 22 | 0 | 89* | 10 | Apaf1 inh interf=>100
COc1cc(-c2c(C#N)c(=O)[nH]c3c2c(C)nn3-c2ccccc2)ccc1O | 1 | 42* | 11 | 15 | 5 | 43* | 1 | Apaf1 inh interf=>100
O=C(Cc1cc(=O)[nH][nH]1)N/N=C/c1c(F)cccc1Cl | 5 | 25 | 3 | 5 | -2 | · | ·
CC(C)(C)C(=O)OCc1cn(-c2ccc(Cl)cc2)nn1 | 1 | 7 | 7 | 1 | 2 | · | ·
CC(C)(C)c1ccc(OCC(=O)Nc2cccc(S(=O)(=O)NC3=NCCCCC3)c2)cc1 | -3 | 3 | -4 | 9 | 1 | · | ·
CCN(CC(=O)Nc1ccc(OC)cc1)C(=O)C1CCN(C(=O)c2ccc(Cl)cc2)CC1 | -2 | 58* | 7 | 7 | -2 | 38 | 2
Cc1c[nH]c2cccc(-c3c(Cl)cccc3Cl)c12 | -11 | · | · | · | · | · | ·
Cc1[nH]c2c(ccc3cccnc32)c1C | -17 | -4 | 3 | -8 | -5 | · | ·
